# From ChEMBL document CHEMBL4814076, “Discovery of a Potent and Selective Covalent Inhibitor of Bruton's Tyrosine Kinase with Oral Anti-Inflammatory Activity” (ACS Med Chem Lett, 2021)
# Activity calls are given as the source filed them. The rule behind the calls is not given here.
# Tests used:
# [1] = target: Serine/threonine-protein kinase B-raf (Homo sapiens, UniProt P15056); test: Inhibition of recombinant human B-RAF (416 to end residues) using myelin basic protein as substrate incubated for 40 mins in presence of [gamma33P]ATP by scintillation counting method
# [2] = target: Tyrosine-protein kinase BTK (Homo sapiens, UniProt Q06187); test: Irreversible covalent inhibition of recombinant unphosphorylated human GST-tagged BTK kinase domain (389 to 659 residues) expressed in insect cells assessed as protein-compound adduct formation under native conditions by HPLC analysis
# In short: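 BTK protein incubated with compound. Adduct mass measured under denaturing and nondenaturing conditions.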
# [3] = target: Proto-oncogene tyrosine-protein kinase Src (Homo sapiens, UniProt P12931); test: Inhibition of recombinant human SRC (1 to 530 residues) using GGEEEEYFELVKKKK as substrate incubated for 40 mins in presence of [gamma33P]ATP by scintillation counting method
# [4] = target: T1, Tyrosine-protein kinase Tec (Homo sapiens, UniProt P42680); test: Inhibition of recombinant human TEC (174 to end residues) using EFPIYDFLPAKKK as substrate incubated for 40 mins in presence of [gamma33P]ATP by scintillation counting method
# T1 sequence (P42680 whole entry): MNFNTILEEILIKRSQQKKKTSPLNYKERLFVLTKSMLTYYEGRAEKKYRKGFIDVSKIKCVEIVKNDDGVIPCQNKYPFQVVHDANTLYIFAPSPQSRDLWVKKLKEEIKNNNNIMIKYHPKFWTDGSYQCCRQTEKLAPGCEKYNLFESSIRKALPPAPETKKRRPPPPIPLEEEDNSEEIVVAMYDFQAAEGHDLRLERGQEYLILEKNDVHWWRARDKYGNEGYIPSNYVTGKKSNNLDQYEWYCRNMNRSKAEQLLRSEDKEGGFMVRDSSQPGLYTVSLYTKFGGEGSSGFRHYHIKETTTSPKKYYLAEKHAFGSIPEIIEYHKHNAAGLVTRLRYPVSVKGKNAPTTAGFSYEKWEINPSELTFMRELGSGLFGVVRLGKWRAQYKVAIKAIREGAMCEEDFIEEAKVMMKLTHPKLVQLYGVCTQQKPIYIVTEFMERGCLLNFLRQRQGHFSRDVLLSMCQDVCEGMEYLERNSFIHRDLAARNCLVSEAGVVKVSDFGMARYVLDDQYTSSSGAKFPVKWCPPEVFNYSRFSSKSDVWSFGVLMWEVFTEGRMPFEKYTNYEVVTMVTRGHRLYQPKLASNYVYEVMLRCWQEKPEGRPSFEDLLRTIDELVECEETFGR
# [5] = target: T2, Cytoplasmic tyrosine-protein kinase BMX (Homo sapiens, UniProt P51813); test: Inhibition of recombinant human full length BMX using poly(Glu, Tyr) 4:1 as substrate incubated for 40 mins in presence of [gamma33P]ATP by scintillation counting method
# T2 sequence (P51813 whole entry): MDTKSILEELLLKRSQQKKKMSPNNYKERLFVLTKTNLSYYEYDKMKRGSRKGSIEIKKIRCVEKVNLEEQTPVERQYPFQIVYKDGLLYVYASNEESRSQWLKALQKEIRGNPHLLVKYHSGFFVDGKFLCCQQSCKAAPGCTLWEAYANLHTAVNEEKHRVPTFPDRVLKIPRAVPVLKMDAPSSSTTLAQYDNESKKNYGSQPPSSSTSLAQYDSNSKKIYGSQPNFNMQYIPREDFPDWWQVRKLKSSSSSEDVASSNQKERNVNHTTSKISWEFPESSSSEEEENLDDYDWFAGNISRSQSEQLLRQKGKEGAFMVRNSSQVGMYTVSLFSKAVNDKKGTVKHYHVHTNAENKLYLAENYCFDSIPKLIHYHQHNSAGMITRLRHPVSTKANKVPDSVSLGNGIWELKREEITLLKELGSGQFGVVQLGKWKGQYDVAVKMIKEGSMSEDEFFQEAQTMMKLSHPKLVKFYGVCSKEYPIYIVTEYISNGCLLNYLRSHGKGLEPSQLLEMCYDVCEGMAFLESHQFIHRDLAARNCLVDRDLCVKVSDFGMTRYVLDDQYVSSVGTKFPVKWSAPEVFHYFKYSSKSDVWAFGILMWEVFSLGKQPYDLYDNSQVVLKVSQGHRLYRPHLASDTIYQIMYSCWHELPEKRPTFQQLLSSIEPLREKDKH
# [6] = Cmax in Beagle dog at 2.5 mg/kg, po measured upto 24 hrs by LC-MS/MS analysis; type: ADME, organism-based, Canis lupus familiaris; parameters: route oral, dose 2.5 mg/kg, time <=24; settings: in vivo
# In short: (§1)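 Rats (nonfasted; IV 1 mg/kg, PO 5 mg/kg) and dogs (fasted; IV 0.5 mg/kg, PO 2.5 mg/kg) dosed from 20% hydroxypropyl-β-cyclodextrin solution.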
# [7] = In vivo protein occupancy at BTK in Wistar rat at 3 mg/kg, po measured after 48 hrs by ELISA relative to control; type: functional
# In short: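 Single oral dose of 3 mg/kg in rats. BTK occupancy compared with plasma concentration over time out to 48 h.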
# [8] = Inhibition of BTK in Wistar rat whole blood assessed as reduction in anti-IgD-induced B220/CD86+ expression incubated for 1 hr followed anti-IgD stimulation and measured after overnight by flow cytometry analysis; type: tissue-based; settings: Rattus norvegicus, Blood, 1 h
# In short: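 B-cell activation induced by anti-IgD in rat whole blood, read as B220+CD86+ cells.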
# [9] = target: Tyrosine-protein kinase BTK (Mus musculus, UniProt P35991); test: Inhibition of BTK in C57Bl/6 mouse splenocyte assessed as reduction in anti-IgM-induced CD69 expression incubated for 1 hr followed anti-IgM stimulation and measured after overnight by flow cytometry analysis; type: tissue-based
# In short: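 Mouse splenocytes stimulated with anti-IgM. CD69 expression measured as the read-out.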
# Rattus norvegicus = test: Antiinflammatory activity in po dosed Wistar rat model of type-2 collagen/incomplete freund's adjuvant-induced arthritis assessed as reduction in paw inflammation administered once daily on day 9 post type-2 collagen/incomplete freund's adjuvant stimulation and treated until day 16; type: functional, organism-based; settings: dose 1-30 mg/kg, time 8.0 day
# In short: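 Arthritis induced in female Wistar rats by collagen injection on day 0 and day 7. Compound given orally once daily from day 9 through day 16. Hind paw inflammation scored. Anti-TNFα comparator dosed at 10 mg/kg every other day.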
# [10] = target: Tyrosine-protein kinase Fgr (Homo sapiens, UniProt P09769); test: Inhibition of recombinant human FGR (2 to end residues) using poly(Glu, Tyr) 4:1 as substrate incubated for 40 mins in presence of [gamma33P]ATP by scintillation counting method
# [11] = Tmax in Beagle dog at 2.5 mg/kg, po measured upto 24 hrs by LC-MS/MS analysis; type: ADME, organism-based, Canis lupus familiaris; settings: in vivo; in short: as §1
# [12] = Clearance in Sprague-Dawley rat at 5 mg/kg, po or 1 mg/kg, iv measured upto 24 hrs by LC-MS/MS analysis; type: ADME, organism-based; settings: in vivo; in short: as §1
# [13] = Half life in Beagle dog at 0.5 mg/kg, iv measured upto 24 hrs by LC-MS/MS analysis; type: ADME, organism-based, Canis lupus familiaris; settings: in vivo; in short: as §1
# [14] = target: Tyrosine-protein kinase HCK (Homo sapiens, UniProt P08631); test: Inhibition of recombinant human HCK (230 to 497 residues) using GGMEDIYFEFMGGKKK as substrate incubated for 40 mins in presence of [gamma33P]ATP by scintillation counting method
# [15] = Cmax in Sprague-Dawley rat at 5 mg/kg, po measured upto 24 hrs by LC-MS/MS analysis; type: ADME, organism-based; parameters: route oral, dose 5 mg/kg, time <=24; settings: in vivo; in short: as §1
# Sequence of Serine/threonine-protein kinase B-raf (P15056 whole entry, the tested form may be a part): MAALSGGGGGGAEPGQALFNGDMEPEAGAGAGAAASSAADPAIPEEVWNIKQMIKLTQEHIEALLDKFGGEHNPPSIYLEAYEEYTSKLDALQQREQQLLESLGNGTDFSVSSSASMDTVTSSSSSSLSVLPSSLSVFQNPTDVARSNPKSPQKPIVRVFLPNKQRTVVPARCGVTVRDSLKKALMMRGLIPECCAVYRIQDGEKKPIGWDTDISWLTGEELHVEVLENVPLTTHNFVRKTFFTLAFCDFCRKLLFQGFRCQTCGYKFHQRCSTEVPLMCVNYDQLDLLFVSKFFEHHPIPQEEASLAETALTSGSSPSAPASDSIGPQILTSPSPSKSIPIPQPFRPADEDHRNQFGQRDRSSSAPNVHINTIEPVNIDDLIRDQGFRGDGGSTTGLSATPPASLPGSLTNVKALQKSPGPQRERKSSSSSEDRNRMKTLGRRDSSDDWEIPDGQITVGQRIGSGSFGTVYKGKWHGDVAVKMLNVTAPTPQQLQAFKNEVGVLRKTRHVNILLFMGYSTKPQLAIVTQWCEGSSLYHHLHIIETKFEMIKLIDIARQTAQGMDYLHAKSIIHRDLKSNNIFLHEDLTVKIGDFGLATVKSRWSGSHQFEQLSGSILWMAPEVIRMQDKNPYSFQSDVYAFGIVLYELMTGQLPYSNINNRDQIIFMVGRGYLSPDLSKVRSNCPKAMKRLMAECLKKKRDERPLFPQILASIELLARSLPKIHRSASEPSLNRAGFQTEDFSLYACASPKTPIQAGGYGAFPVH
# Sequence of Tyrosine-protein kinase BTK (Homo sapiens, UniProt Q06187) (Q06187 whole entry, the tested form may be a part): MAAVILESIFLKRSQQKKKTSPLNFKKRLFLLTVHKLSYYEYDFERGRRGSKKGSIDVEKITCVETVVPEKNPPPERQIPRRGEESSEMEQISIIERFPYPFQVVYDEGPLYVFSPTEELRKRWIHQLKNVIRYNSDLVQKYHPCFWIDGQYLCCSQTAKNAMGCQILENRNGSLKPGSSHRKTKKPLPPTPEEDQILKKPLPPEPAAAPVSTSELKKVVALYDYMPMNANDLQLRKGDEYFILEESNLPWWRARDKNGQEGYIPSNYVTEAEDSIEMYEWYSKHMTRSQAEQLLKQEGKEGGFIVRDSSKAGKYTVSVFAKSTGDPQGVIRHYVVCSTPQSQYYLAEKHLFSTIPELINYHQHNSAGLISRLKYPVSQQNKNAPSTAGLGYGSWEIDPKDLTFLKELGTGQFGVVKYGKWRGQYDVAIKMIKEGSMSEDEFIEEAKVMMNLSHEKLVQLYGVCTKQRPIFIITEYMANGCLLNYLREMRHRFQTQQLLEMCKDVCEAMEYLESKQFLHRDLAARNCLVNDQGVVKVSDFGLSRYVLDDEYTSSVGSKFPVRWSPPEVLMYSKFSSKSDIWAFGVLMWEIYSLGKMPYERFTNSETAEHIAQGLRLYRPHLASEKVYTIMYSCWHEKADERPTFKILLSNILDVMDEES
# Sequence of Tyrosine-protein kinase Fgr (P09769 whole entry): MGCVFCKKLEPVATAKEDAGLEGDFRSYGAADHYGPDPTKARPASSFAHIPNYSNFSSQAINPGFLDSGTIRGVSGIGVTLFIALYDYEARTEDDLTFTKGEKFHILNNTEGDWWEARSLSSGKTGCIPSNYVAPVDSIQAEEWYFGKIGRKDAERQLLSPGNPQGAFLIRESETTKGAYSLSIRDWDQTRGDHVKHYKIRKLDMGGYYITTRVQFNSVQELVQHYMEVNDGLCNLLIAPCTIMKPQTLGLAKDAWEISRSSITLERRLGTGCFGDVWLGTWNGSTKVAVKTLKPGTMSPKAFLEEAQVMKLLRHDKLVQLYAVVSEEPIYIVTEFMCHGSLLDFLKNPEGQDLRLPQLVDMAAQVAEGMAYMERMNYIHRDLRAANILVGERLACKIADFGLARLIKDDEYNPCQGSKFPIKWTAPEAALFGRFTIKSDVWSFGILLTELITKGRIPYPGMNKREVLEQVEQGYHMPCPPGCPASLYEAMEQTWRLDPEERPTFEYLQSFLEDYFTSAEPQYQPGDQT
# Sequence of Tyrosine-protein kinase HCK (P08631 whole entry, the tested form may be a part): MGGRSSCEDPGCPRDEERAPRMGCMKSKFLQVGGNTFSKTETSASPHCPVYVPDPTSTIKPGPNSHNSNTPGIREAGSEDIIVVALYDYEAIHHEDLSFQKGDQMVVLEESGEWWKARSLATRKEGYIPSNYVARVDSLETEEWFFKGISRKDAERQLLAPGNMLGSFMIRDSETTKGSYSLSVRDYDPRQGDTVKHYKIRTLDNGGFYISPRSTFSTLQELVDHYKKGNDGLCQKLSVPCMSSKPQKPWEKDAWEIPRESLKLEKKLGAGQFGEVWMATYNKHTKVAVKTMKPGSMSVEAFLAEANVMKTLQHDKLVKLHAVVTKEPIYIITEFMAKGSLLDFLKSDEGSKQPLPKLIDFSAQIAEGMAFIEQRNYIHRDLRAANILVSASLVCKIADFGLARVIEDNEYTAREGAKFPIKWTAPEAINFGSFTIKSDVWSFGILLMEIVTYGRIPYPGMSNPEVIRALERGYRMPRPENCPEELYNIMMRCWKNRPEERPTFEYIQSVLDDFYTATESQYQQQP
# Sequence of Tyrosine-protein kinase BTK (Mus musculus, UniProt P35991) (P35991 whole entry): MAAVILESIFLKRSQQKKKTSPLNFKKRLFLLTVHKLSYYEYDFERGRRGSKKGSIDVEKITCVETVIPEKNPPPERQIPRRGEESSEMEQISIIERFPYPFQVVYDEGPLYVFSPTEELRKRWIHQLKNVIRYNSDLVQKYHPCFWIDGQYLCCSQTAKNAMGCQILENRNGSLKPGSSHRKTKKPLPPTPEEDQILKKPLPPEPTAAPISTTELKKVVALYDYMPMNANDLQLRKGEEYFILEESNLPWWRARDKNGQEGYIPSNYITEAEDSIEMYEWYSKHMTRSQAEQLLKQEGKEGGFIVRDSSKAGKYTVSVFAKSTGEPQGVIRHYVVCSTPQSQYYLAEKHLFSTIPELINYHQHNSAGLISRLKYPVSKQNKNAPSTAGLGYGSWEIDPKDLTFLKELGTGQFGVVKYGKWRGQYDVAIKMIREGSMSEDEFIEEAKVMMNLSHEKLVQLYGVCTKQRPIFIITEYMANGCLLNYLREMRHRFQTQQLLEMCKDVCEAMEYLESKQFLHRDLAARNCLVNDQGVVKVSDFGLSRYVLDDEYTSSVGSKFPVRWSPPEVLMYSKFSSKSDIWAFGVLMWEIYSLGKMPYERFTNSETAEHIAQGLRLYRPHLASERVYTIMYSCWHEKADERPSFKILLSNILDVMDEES
# Sequence of Proto-oncogene tyrosine-protein kinase Src (P12931 2-536 limits assumed): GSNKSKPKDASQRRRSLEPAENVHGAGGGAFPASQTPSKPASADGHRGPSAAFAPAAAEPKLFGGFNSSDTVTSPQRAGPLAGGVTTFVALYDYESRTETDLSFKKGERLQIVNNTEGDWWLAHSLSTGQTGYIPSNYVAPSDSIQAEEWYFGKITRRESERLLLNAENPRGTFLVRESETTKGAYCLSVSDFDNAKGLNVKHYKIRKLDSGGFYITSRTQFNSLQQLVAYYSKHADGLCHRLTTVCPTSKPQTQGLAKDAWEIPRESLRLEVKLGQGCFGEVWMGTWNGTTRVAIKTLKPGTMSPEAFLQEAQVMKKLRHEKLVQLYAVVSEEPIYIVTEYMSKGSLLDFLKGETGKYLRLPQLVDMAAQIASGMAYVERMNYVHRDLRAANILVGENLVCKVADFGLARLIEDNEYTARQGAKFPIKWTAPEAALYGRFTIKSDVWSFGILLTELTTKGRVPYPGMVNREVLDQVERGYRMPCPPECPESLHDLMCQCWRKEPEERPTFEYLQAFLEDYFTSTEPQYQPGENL
structure (smiles),measurement,setting,value
C=CC(=O)N1CC[C@@H](NC(=O)c2sc3nccc4c3c2NC(=O)N4c2ccc(Oc3ccccc3)cc2C)C1,IC50,[1],7.84 µM
same,inhibition,[2],Active
same,IC50,[3],3.49 µM
same,IC50,[4],0.409 µM
same,IC50,[5],0.129 µM
same,Cmax,[6],1500 nM
same,Activity,[7],50%
same,IC50,[8],0.13 µM
same,IC50,[9],0.011 µM
same,Activity,Rattus norvegicus,Dose-Dependent Effect
same,IC50,[10],4.76 µM
same,Tmax,[11],0.8 h
same,clearance,[12],39.6 mL/min/kg
same,half-life,[13],1.9 h
same,IC50,[14],> 30 µM
same,Cmax,[15],600 nM
